Many of the other results were omitted from the sample, so hits are more common in it than they were.
INS promoter act = TRM-6 insulin promoter activation. AID 1296. TRM-6 cells (human fetal islet line), insulin promoter eGFP reporter, imaging; plate-scaled: unstimulated 0, stimulated control 100. activation, % at 2 µM. actives 0.81% (n = 130,000);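 active = activation at 2 µM above a set limit, confirmed on inspection of the cell images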;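 note: share of cells whose green reporter signal exceeds an intensity cutoff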
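Assay system: TRM-6 human fetal islet cells, insulin promoter–eGFP reporter; Also added: 0.75 µM tamoxifen as reporter inducer; Schedule: 15 h tamoxifen pre-treatment, 48 h compound treatment at 37 °C; Signal: fixed-cell fluorescence microscopy, eGFP plus Hoechst; Read-out: percent activation from GFP-positive cell fraction; Control set: stimulated and unstimulated wells.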
Active calls of the source: *.

`O=C1C(C2=C(O)c3ccccc3C2=O)=Nc2ccccc21` gave INS promoter act 440.0*.
Screening CCOC(=O)C1=CN(c2cccc(F)c2)C=C(C(=O)OCC)C1c1cc(OC)c(O)c([N+](=O)[O-])c1 returned INS promoter act 0.0.
For CCCN1C(=O)/C(=C/c2ccncc2)SC1=S the results were INS promoter act -6.7.
Screening Cn1c(COc2ccccc2)nnc1SCc1nc2ccccc2[nH]1 returned INS promoter act -2.6.
Cc1nnc(NC(=O)c2cccc(S(=O)(=O)N3CCOCC3)c2)s1 was read as INS promoter act -5.7.
Screening Cc1ccc(Nc2nc(-c3ccc(S(=O)(=O)N4CCOCC4)cc3)cs2)cc1Cl returned INS promoter act 0.0.
Screening COc1cc(C(=O)N/N=C2\CCS(=O)(=O)c3ccc(F)cc32)cc(OC)c1OC returned INS promoter act -7.7.
CCCCNC(=O)CNC(=S)N(Cc1cc(OC)c(OC)c(OC)c1)C1CCCC1 was read as INS promoter act 3.6.
For CCOC(=O)CC1C(=O)NCCN1C(=O)c1sc2ccccc2c1Cl (stereo unspecified) the results were INS promoter act 5.6.
CCn1ncc(Br)c1C(=O)Nc1ccc(F)c([N+](=O)[O-])c1 was read as INS promoter act 238.5.
For COc1ccc2[nH]c3c(NCCC4=CCCCC4)ncnc3c2c1 the results were INS promoter act -65.0.
Screening CCOC(=O)N1CCN(Cc2c(F)cccc2F)CC1 returned INS promoter act 0.0.
For O=C(CCCc1nc2ccccc2s1)NCc1ccccc1F the results were INS promoter act -6.7.
`O/N=C/c1cc(Cl)ccc1OCc1ccccc1Cl` gave INS promoter act 0.0.
For O=C(Nc1ccccc1N1CCOCC1)c1cccnc1 the results were INS promoter act 8.3.
`Cn1nc(C(=O)OCCN2C(=O)c3ccccc3C2=O)c2ccccc2c1=O` gave INS promoter act 3.2.
CCOc1ccc(NC(=O)CSc2nc(-c3cccs3)cc(C(F)(F)F)n2)c([N+](=O)[O-])c1 was read as INS promoter act 7.1.
For COc1cc(CN(C(=S)NCC(=O)NC2CCCC2)C2CCCC2)cc(OC)c1OC the results were INS promoter act -6.7.
`Fc1ccc(-c2nc3nc4ccccc4nc3n2Cc2ccco2)cc1` gave INS promoter act -7.7.
`N/C(COc1ccccc1)=N\NS(=O)(=O)c1ccccc1` gave INS promoter act -8.3.
For C=C(C)C1CC=C(C)/C(=N/NC(=O)C2CC2c2ccccc2)C1 (stereo unspecified) the results were INS promoter act -6.7.
O=C1CCc2cc(S(=O)(=O)NC(Cc3ccccc3)C(=O)N3CCN(c4ccccn4)CC3)ccc2N1 (stereo unspecified) was read as INS promoter act -7.1.
Screening Cc1ccccc1N(CC(N)=O)S(C)(=O)=O returned INS promoter act -9.7.
`Cc1nc2c(c3c1[nH]c1ccccc13)C(O)CC(C)(C)C2` (stereo unspecified) gave INS promoter act -100.0.
For CCCN(CCC)c1nc(N)nc(-c2cc(Cl)ccc2OC)n1 the results were INS promoter act 82.9*.
CN1CCN(C(=O)CSc2ccc(C(F)(F)F)cc2[N+](=O)[O-])CC1 was read as INS promoter act 7.1.
For CCCN1C=CC(=C/C=C(\C#N)C(=O)OCC)C=C1 the results were INS promoter act 141.0*.
O=C(Nc1ccc(F)cc1)C1CCN(S(=O)(=O)c2cccs2)CC1 was read as INS promoter act 5.9.
CC1Cc2ccccc2N1C(=O)c1cc2sccc2n1Cc1ccc(F)cc1 (stereo unspecified) was read as INS promoter act 57.1.
S=c1[nH]nc(COc2ccc3ccccc3c2)o1 was read as INS promoter act 107.1.
O=C(/C=C/c1ccc([N+](=O)[O-])s1)N1CCCCC1 was read as INS promoter act 327.8*.
Screening CCCCn1nnnc1NCc1ccc(C)s1 returned INS promoter act 100.0.
For COc1ccc(OCC(=O)NCCc2c[nH]c3ccccc23)cc1 the results were INS promoter act 7.1.
For N#CC(C#N)=C1C=C2C=C(N3CCCCC3)CCC2CC1 (stereo unspecified) the results were INS promoter act 212.5*.
`CN(C)C(=O)c1ccc(COc2ccccc2Br)o1` gave INS promoter act 421.1*.
For CCN(CC)C(NC(=O)c1ccccc1)C(=O)c1ccccc1 (stereo unspecified) the results were INS promoter act -3.3.
For Cc1cc(C)n(CC(O)Cn2c3ccc(Br)cc3c3cc(Br)ccc32)c(=O)n1 (stereo unspecified) the results were INS promoter act 77.1*.
`C=CCN1C=CC(=C/C=C(/C#N)C(=O)OCC)C=C1` gave INS promoter act 163.2*.
`COC(=O)Cn1ncc(N2C3CC(CC(C)(C)C3)C2C)c(Cl)c1=O` (stereo unspecified) gave INS promoter act 2.7.
Screening COc1cc(N2CCCC2)ccc1[N+](=O)[O-] returned INS promoter act 8.3.
For Cc1ccc2nc(/C(C#N)=C\c3ccc(N4CCOCC4)o3)[nH]c2c1 the results were INS promoter act 455.6*.
COCC(C)NC(=O)c1cccc(Cl)c1 (stereo unspecified) was read as INS promoter act 0.0.
Screening Cc1cc(C)n(CC(O)CN2c3ccccc3Sc3ccccc32)n1 (stereo unspecified) returned INS promoter act 209.1*.
For COc1ccc(/C=C2\NC(=S)N(CC3CCCO3)C2=O)c(OC)c1C (stereo unspecified) the results were INS promoter act -3.3.
For CN(C)CCCC1(O)c2ccccc2C=Cc2ccccc21 the results were INS promoter act 222.7.
`O=C(COC(=O)c1c[nH]c(=O)[nH]c1=O)NCc1ccccc1` gave INS promoter act -5.5.
`CCn1c(NC)cc(=O)n(C)c1=O` gave INS promoter act 2.6.
For c1cncc(CNc2nc(N3CCOCC3)nc(N3CCOCC3)n2)c1 the results were INS promoter act 2.9.
CCOc1ccc(-n2c(Cc3cc(=O)[nH]c(=O)[nH]3)nnc2SCC(=O)Nc2nnc(C)s2)cc1 was read as INS promoter act 5.3.
`COc1ccc(-n2c(Cc3cc(=O)[nH]c(=O)[nH]3)nnc2SCC(=O)Nc2cc(C(F)(F)F)ccc2Cl)cc1` gave INS promoter act 255.0*.
`O=C(O)CCc1nnc(SCC(=O)Nc2cccc(C(F)(F)F)c2)[nH]c1=O` gave INS promoter act 107.7.
Screening CC1=CC(C)(C)N(C(=O)Nc2ccccc2)c2ccccc21 returned INS promoter act 0.0.
`CCn1ccc(C(=O)Nc2c(C)nn(Cc3c(F)c(F)c(F)c(F)c3F)c2C)n1` gave INS promoter act 364.3*.
Screening CC1CCc2cc(F)ccc2N1S(=O)(=O)c1ccc(Cl)nc1 (stereo unspecified) returned INS promoter act 2.9.
`O=C(Cc1ccccc1)N1CCN(C(=O)c2ccco2)CC1` gave INS promoter act 528.6*.
Screening Cc1cccc(N2CCN(C(=O)Cc3ccc(Br)cc3)CC2)c1C returned INS promoter act 8.1.
CC(C)(C)c1ccc(/C=N/NC(=S)NC2CCCCC2)cc1 was read as INS promoter act 421.4*.
For CCOc1ccc(C(=S)N2CCN(C)CC2)cc1 the results were INS promoter act 0.0.
`O=C(c1ccccn1)c1cc2ccccc2n1S(=O)(=O)c1ccccc1` gave INS promoter act 3.4.
`COc1ccc(Cl)cc1NC(=O)c1ccco1` gave INS promoter act -6.1.
